The experiment addresses Voltage-dependent T-type calcium channel subunit alpha-1G (Homo sapiens, UniProt O43497). Briefly: Inhibition of T type calcium channel subunit alpha1G expressed in HEK293 cells assessed as effect on KCl-induced increase in intracellular calcium level at 10 uM by FDSS assay. The format is cell-based. The method in brief:
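HEK293 cells stably co-expressing α1G and Kir2.1 were plated at 40,000 cells/well and used the next day. Loaded 60 min at room temperature with 5 µM fluo3/AM plus 0.001% Pluronic F-127 in HEPES buffer (1.8 mM CaCl2, pH 7.4). Depolarized with 70 mM KCl in buffer containing 10 mM CaCl2; the rise in intracellular Ca2+ was read by fluorescence.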
(Calcium assays in cells follow changes in intracellular calcium, usually with a dye or a luminescent sensor.)
Sequence of Voltage-dependent T-type calcium channel subunit alpha-1G (O43497 whole entry): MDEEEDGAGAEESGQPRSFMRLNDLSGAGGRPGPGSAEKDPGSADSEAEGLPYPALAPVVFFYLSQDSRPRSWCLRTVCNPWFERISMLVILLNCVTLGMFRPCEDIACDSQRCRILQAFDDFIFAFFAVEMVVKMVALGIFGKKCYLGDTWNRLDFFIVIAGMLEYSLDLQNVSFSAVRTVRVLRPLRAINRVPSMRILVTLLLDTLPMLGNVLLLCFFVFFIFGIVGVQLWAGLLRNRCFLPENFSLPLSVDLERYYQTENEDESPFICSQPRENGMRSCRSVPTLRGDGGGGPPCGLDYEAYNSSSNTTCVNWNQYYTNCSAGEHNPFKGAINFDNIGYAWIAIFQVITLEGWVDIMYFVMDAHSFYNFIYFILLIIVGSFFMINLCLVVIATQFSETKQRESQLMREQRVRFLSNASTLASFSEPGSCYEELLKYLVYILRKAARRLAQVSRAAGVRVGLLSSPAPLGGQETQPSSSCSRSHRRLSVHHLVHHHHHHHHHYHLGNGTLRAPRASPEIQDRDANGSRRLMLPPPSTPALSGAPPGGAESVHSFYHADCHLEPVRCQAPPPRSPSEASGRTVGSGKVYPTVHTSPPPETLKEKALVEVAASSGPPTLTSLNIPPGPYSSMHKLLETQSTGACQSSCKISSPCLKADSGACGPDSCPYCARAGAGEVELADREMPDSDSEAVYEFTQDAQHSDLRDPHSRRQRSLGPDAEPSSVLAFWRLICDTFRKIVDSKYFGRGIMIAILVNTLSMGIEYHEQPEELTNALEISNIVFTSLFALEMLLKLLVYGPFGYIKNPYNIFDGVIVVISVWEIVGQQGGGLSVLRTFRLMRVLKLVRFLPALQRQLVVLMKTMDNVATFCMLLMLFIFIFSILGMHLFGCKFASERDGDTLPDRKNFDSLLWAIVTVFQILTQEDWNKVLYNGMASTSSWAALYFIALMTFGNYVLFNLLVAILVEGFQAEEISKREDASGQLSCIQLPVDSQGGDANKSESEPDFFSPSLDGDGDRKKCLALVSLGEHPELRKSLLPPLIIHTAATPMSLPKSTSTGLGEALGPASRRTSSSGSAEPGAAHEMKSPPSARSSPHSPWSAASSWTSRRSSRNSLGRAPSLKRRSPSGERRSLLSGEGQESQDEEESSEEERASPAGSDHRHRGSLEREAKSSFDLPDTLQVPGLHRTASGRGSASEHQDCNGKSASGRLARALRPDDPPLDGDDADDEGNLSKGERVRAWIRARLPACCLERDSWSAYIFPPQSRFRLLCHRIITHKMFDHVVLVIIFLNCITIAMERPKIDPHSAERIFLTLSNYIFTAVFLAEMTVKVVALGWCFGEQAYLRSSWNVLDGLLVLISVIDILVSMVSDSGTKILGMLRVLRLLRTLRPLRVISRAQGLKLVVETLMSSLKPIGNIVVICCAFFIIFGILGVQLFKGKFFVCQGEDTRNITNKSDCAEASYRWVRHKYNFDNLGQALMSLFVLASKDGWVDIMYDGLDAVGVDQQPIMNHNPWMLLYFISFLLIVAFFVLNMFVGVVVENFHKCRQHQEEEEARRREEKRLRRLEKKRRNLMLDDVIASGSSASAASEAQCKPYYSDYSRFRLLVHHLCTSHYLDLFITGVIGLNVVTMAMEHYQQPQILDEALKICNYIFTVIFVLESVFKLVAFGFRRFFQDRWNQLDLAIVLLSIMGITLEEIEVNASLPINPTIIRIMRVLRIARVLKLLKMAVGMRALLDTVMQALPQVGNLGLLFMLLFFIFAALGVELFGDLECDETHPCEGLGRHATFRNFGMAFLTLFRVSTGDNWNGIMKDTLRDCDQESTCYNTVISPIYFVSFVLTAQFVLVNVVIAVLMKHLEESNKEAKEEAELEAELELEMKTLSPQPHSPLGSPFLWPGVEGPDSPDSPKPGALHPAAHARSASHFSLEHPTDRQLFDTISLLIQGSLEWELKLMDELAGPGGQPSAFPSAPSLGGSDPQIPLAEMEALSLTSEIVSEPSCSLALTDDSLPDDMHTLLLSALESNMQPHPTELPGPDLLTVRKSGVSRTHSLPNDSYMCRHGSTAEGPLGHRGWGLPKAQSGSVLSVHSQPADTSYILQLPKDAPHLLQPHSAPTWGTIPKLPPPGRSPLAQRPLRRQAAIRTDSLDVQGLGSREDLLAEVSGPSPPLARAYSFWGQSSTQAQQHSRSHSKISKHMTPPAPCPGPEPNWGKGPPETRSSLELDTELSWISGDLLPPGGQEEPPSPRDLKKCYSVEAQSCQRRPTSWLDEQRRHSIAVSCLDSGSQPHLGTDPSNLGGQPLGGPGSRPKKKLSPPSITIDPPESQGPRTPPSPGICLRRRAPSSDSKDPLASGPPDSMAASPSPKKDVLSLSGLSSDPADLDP
Usually inhibition stands for the change of the read-out against control, counted positive when it falls. Take `O=C(CCCN1CCN(c2ccc(F)cc2)CC1)Nc1ccc(F)cc1F`: the inhibition worked out at 38.1%.

In the case of `COc1cccc(N2CCN(CCC(=O)Nc3ccc(F)cc3F)CC2)c1`, the inhibition was 29.5%.

For `O=C(CN1CCN(C(=O)CCCCN2CCN(c3ccccc3F)CC2)CC1)Nc1ccccc1Cl`, the inhibition was 22.1%.

Turning to `O=C(CCCN1CCN(c2ccc(F)cc2)CC1)Nc1cc(Cl)c(Cl)c(Cl)c1`, the inhibition was 20.7%.

On to `O=C(CCN1CCN(Cc2cccc(Cl)c2)CC1)Nc1ccc(F)cc1F`, for which the inhibition was determined as 34.7%.

Consider `O=C(CCN1CCN(c2cccc(Cl)c2)CC1)Nc1ccc(F)cc1F`, for which the inhibition worked out at 26.4%.

In the case of `O=C(CCN1CCN(c2ccccc2)CC1)Nc1ccc(F)cc1F`, the inhibition is 33.2%.

For `O=C(CCN1CCN(Cc2c(F)cccc2Cl)CC1)Nc1ccc(F)cc1F`, the inhibition was 29.7%.

On to `O=C(CCCN1CCN(c2ccccc2F)CC1)Nc1ccc(F)cc1F`, for which the inhibition is 32.2%.

As to `COc1cccc(N2CCN(CCCCC(=O)N3CCN(CC(=O)Nc4ccccc4Cl)CC3)CC2)c1`, the inhibition came to 26.1%.

In the case of `O=C(CN1CCN(C(=O)CCCCN2CCN(c3ccc(F)cc3)CC2)CC1)Nc1ccccc1Cl`, the inhibition was determined as 34.9%.

As to `O=C(CCCN1CCN(c2ccccc2Cl)CC1)Nc1ccc(F)cc1F`, the inhibition amounted to 42%.

For the compound `N#Cc1ccccc1N1CCN(CCCCC(=O)N2CCN(CC(=O)Nc3ccccc3Cl)CC2)CC1`, the inhibition was 7.38%.

As for `O=C(CCN1CCN(Cc2ccc(Cl)c(Cl)c2)CC1)Nc1ccc(F)cc1F`, the inhibition stood at 34.6%.

For the compound `O=C(CCCN1CCN(Cc2ccc(Cl)c(Cl)c2)CC1)Nc1ccc(F)cc1F`, the inhibition was determined as 59.9%.

Consider `O=C(CCCN1CCN(c2ccccc2)CC1)Nc1ccc(F)cc1F`, for which the inhibition was 36.8%.

For the compound `O=C(CCCN1CCN(Cc2cccc(Cl)c2)CC1)Nc1cc(Cl)c(Cl)c(Cl)c1`, the inhibition came out at 37%.

On to `COc1ccccc1N1CCN(CCCC(=O)Nc2ccc(F)cc2F)CC1`, for which the inhibition is 33%.

In the case of `O=C(CCCN1CCN(c2cccc(Cl)c2)CC1)Nc1ccc(F)cc1F`, the inhibition came out at 51%.

For the compound `O=C(CCCN1CCN(c2ccccc2Cl)CC1)Nc1cc(Cl)c(Cl)c(Cl)c1`, the inhibition is 13.6%.

Turning to `O=C(CN1CCN(C(=O)CCCCN2CCN(Cc3ccccc3)CC2)CC1)Nc1ccccc1Cl`, the inhibition amounted to 15.9%.

As for `COc1cccc(N2CCN(CCCC(=O)Nc3cc(Cl)c(Cl)c(Cl)c3)CC2)c1`, the inhibition was found to be 21.6%.

In the case of `O=C(CN1CCN(C(=O)CCCCN2CCN(c3ccccc3)CC2)CC1)Nc1ccccc1Cl`, the inhibition was found to be 25.2%.

Regarding `O=C(CCCN1CCN(c2cccc(Cl)c2)CC1)Nc1cc(Cl)c(Cl)c(Cl)c1`, the inhibition was determined as 16.8%.

Regarding `CCN1CCN(CCCCC(=O)N2CCN(CC(=O)Nc3cccc(C)c3)CC2)CC1`, the inhibition was -1.36%.

Consider `O=C(CCCN1CCN(Cc2c(F)cccc2Cl)CC1)Nc1ccc(F)cc1F`, for which the inhibition came to 38.9%.

On to `O=C(CCCN1CCN(Cc2ccccc2)CC1)Nc1cc(Cl)c(Cl)c(Cl)c1`, for which the inhibition is 49.4%.

In the case of `COc1ccccc1N1CCN(CCCC(=O)Nc2cc(Cl)c(Cl)c(Cl)c2)CC1`, the inhibition is 33.7%.

As for `O=C(CCCN1CCN(c2ccccc2)CC1)Nc1cc(Cl)c(Cl)c(Cl)c1`, the inhibition worked out at 38.3%.

As to `O=C(CCCN1CCN(Cc2ccccc2)CC1)Nc1ccc(F)cc1F`, the inhibition came to 23.2%.

As for `O=C(CN1CCN(C(=O)CCCCN2CCN(Cc3cccc(Cl)c3)CC2)CC1)Nc1ccccc1Cl`, the inhibition is 40.9%.

As to `O=C(CCN1CCN(Cc2ccc(Cl)cc2)CC1)Nc1ccc(F)cc1F`, the inhibition was determined as 33.2%.

For `O=C(CN1CCN(C(=O)CCCCN2CCN(Cc3ccc(Cl)cc3)CC2)CC1)Nc1ccccc1Cl`, the inhibition was 26.2%.

For `O=C(CCCN1CCN(c2ccccc2F)CC1)Nc1cc(Cl)c(Cl)c(Cl)c1`, the inhibition turned out to be 20.1%.

With `COc1cccc(N2CCN(CCCC(=O)Nc3ccc(F)cc3F)CC2)c1`, the inhibition was 40.6%.

As for `O=C(CCCN1CCN(Cc2ccc(Cl)cc2)CC1)Nc1cc(Cl)c(Cl)c(Cl)c1`, the inhibition was 27.5%.

These data come from ChEMBL document CHEMBL1142891, “Lead discovery and optimization of T-type calcium channel blockers” (Bioorg Med Chem, 2007).
